What was measured:
[1] = target: T1, Fatty-acid amide hydrolase 1 (Rattus norvegicus, UniProt P97612); assay: Inhibition of rat FAAH expressed in Escherichia coli
T1 sequence (P97612 whole entry): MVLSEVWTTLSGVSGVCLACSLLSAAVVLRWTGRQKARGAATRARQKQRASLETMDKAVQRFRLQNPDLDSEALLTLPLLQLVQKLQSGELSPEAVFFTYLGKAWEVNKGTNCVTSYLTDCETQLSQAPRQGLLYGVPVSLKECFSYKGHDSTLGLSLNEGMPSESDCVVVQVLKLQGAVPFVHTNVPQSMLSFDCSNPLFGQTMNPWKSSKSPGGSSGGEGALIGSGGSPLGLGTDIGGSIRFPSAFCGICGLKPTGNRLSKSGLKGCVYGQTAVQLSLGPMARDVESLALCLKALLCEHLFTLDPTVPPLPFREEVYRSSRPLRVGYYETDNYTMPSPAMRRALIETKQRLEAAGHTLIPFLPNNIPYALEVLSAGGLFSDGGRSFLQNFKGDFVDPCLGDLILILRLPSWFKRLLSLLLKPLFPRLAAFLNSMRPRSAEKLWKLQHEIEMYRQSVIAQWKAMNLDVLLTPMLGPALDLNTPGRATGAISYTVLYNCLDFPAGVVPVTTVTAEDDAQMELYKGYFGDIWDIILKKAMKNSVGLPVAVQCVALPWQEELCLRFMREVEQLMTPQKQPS

[2] = target: T1, Fatty-acid amide hydrolase 1; assay: Inhibition of rat FAAH expressed in Escherichia coli at pH 9.0
[3] = Selectivity ratio of IC50 for TGH over IC50 for rat FAAH expressed in Escherichia coli
[4] = target: T2, Neutral cholesterol ester hydrolase 1 (Homo sapiens, UniProt Q6PIU2); assay: Inhibition of KIAA1363 hydrolase
T2 sequence (Q6PIU2 whole entry): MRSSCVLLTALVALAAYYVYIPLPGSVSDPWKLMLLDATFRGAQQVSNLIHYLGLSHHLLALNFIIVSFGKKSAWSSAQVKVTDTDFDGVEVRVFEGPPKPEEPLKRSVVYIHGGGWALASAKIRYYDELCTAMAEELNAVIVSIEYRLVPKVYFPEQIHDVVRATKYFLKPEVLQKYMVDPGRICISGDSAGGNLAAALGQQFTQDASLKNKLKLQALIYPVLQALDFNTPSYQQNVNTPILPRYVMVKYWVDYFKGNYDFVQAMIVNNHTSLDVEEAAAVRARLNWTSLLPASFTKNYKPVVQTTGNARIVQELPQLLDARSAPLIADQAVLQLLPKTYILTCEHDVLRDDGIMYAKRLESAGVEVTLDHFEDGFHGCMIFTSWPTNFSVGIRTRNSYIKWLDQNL

Liver carboxylesterase 1 = target: T3, Liver carboxylesterase 1 (Homo sapiens, UniProt P23141); assay: Inhibition of TGH
T3 sequence (P23141 whole entry): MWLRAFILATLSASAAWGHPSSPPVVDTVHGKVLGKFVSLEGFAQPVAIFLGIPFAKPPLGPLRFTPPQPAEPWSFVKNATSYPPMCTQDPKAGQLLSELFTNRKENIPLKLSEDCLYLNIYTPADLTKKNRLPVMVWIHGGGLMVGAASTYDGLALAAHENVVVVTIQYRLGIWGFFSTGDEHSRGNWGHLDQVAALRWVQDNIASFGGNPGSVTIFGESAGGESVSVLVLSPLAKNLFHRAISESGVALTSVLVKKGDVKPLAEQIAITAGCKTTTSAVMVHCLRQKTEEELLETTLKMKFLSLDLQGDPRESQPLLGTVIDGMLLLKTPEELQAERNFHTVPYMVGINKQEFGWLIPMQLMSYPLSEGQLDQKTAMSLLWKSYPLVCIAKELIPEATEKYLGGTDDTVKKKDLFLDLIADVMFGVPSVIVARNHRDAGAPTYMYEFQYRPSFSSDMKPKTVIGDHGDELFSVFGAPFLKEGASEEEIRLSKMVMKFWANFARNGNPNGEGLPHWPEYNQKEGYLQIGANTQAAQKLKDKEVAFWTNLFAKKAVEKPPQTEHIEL
In short: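 Measured in a proteome-wide selectivity screen that globally profiles mammalian serine hydrolases, with TGH among the enzymes detected. Values are reported as IC50 from this screen rather than as Ki from substrate hydrolysis assays.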

- IC50 [1]: 0.01 µM
- Ki [2]: 0.007 µM
- Ratio IC50 [3]: 20
- IC50 [4]: > 100 µM
- IC50 (Liver carboxylesterase 1): 0.2 µM
SMILES: COC(=O)c1nc(C(=O)CCCCCCc2ccccc2)no1

From ChEMBL document CHEMBL1155875, “Optimization of the central heterocycle of alpha-ketoheterocycle inhibitors of fatty acid amide hydrolase” (J Med Chem, 2008)
